# Bioassay records from PubChem BioAssay.
# The list is not random: actives were taken first. Their share in the collection is about 2.9%.
# ADAM17 inh: ADAM17 inhibition, QFRET primary screen; P78536; recombinant ADAM17, EDANS/DABCYL FRET peptide cleavage; inhibition, % at 6.95 µM; 0.83% of 370,000 active; AID 720648;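 active = inhibition above the mean of compounds lying between control limits plus 3 SD, set per campaign, cut at about 8.5% in these data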
# FAS TE block: FAS thioesterase (human) inhibition; recombinant FAS-TE, OMFH fluorogenic substrate, fluorescence endpoint; AID 602261; inhibition, % at 15 µM; P49327; 0.67% of 360,000 active;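 active = compounds whose normalised, plate-corrected inhibition of enzyme fluorescence in the single-dose primary screen is 50% or more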
# NRP1-CendR mod: alters CendR peptide binding to human NRP-1; O14786; FAM-RPARPAR peptide binding to NRP-1, fluorescence polarization; inhibition, % at 25 µM; 0.85% of 360,000 active; AID 602438;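 active = inhibition or corrected inhibition above about 18%, plus a signal ratio from 0.5 to 1.5, limit read from the data, passing the limit was not always enough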
# CaV13 FRET inh: Disruptors of the CACNA1D IQ motif to Ca2+-dependent inactivation inhibitor domain association, primary screening, Förster resonance energy transfer in intact living …. HEK cells, CFP/YFP FRET ICDI-IQ, plate reader, 10 min; percent FRET-ratio fall versus neutral wells. inhibition, % at 12.3 µM. 0.098% of 340,000 active;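 active = mean replicate inhibition of at least 30% and at least 1% of replicates passing that level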
# ADAM10 inh: inhibits human ADAM10. recombinant ADAM10, EDANS/DABCYL FRET peptide cleavage, 3 h. inhibition, % at 7 µM. 0.62% of 370,000 active. AID 720582;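 active = inhibition above a per-campaign cutoff equal to the mean of compounds falling between control-based bounds plus 3 SD, cut at about 20% in these data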
# Target sequence (O14672 214-748 limits assumed): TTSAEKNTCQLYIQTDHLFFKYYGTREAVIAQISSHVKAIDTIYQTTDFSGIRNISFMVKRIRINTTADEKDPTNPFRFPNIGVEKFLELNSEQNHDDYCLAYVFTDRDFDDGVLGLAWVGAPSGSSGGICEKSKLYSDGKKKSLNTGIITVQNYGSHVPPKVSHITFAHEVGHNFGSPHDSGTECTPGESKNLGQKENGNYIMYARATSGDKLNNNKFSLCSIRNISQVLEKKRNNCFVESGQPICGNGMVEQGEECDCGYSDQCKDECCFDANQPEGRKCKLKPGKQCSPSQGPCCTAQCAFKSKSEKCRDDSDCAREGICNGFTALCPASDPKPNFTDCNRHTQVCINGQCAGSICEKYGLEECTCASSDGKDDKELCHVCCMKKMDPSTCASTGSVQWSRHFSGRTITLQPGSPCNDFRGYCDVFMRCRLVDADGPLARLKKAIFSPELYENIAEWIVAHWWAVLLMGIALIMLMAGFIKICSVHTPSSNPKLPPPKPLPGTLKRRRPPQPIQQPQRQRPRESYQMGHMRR
# Arr AP2 block: human beta-arrestin and AP2 interaction inhibition. FITC-arrestin peptide / GST-AP2 beads, flow cytometry; AP2 beta2 appendage carries R879A mutation. inhibition, % at 10 µM. 0.31% of 340,000 active. AID 504490;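 active = inhibition above a set limit, near 3 SD of compounds lacking own fluorescence, cut at about 54% in these data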
#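 System: GST-tagged AP2 beta2-adaptin appendage (R879A) on 4 µm glutathione beads / Reagent: FITC-arrestin peptide, 50 nM / Detection: HyperCyt-sampled flow cytometry, FL1 channel, ex 488/em 535 nm / Timing: 12 min plus 1 h, RT / Buffer or medium: PBS plus Tween 20 (0.05%) and BSA (0.1%)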
# A number is an active result; – = inactive; · = not tested or not shown; + = active, no number.
SMILES,ADAM17 inh,FAS TE block,NRP1-CendR mod,CaV13 FRET inh,ADAM10 inh,Arr AP2 block
Cc1c(NC(=O)CSc2nc(N)cc(N)n2)c(=O)n(-c2ccccc2)n1C,–,–,20,–,–,–
CC(C)c1nc2sc3c(NCc4ccccc4)ncnc3c2c2c1COC(C)(C)C2,–,–,–,·,–,–
Cc1ccc(NC(=O)C(=O)NCC2CCCN2S(=O)(=O)c2cccs2)c(C)c1 (stereo not given),–,–,–,–,–,–
Cc1[nH]n(-c2ccccc2)c(=O)c1/C=N/NC(=O)c1cccc([N+](=O)[O-])c1,–,–,–,·,–,–
CCc1cc(C(=O)Nc2ccc(OC)nc2)sc1C,–,–,24,–,–,–
CC(C)=CC(O)C/C(C)=C/COc1ccc2ccc(=O)oc2c1 (stereo not given),–,–,26,·,–,–
CCOC(=O)N1CCN(C(=S)NC(=O)c2ccc(Br)cc2)CC1,–,–,–,–,–,–
OC(c1ccccc1)(c1ccccc1)C1CCN(CCCOc2ccc(-c3cncnc3)cc2)CC1,–,·,·,–,–,·
Cc1ccc(NC(=O)c2ccc3c(c2)S(=O)(=O)c2ccccc2C3=O)cc1S(=O)(=O)N1CCOCC1,–,–,29,–,–,–
Cc1ccc(C2=CC(=O)CC(C)(C)C2=O)cc1,–,·,·,–,–,·
CC1(C(=O)NS(=O)(=O)c2cccc(Cl)c2)CCN1C(=O)C/C=C/c1ccccc1 (stereo not given),–,–,–,–,–,·
CC(C)(C)OC(=O)C[C@@H]1C/C=C\C[C@@H](CC(=O)NCCO)C(=O)NC[C@@H](c2ccccc2)OC1=O,–,–,18,–,–,–
O=C(Nc1cccc(S(=O)(=O)N2CCOCC2)c1)C1=NN(c2ccccc2)C(=O)CC1,–,–,27,–,–,–
Cc1ccc(C(=O)N(C)[C@H]2C[C@H]3c4[nH]c5c(-c6ccccc6)cccc5c4CCN3C(=O)[C@H]2[C@H](C)O)cc1,–,·,·,–,–,·
Cc1ccccc1-n1c(SCc2cc(=O)n3ccccc3n2)nc2[nH]ncc2c1=O,–,–,–,·,–,–
O=C1C(Cc2ccccc2)Nc2ncnc(N3CCN(c4ccccc4)CC3)c2N1Cc1ccccc1 (stereo not given),–,–,–,–,–,–
COc1ccc(Cl)cc1C(=O)NNC(=O)C1CCCO1 (stereo not given),–,–,–,–,–,–
CCN(CC(=O)Nc1ccc(NC(C)=O)cc1)C(=O)/C=C/c1ccc(C)o1,–,–,–,–,–,–
COc1ccc2[nH]c(C)c(CN3CCCCC3)c(=O)c2c1,–,–,32,–,–,–
CCCCCCN1CCS(=O)(=O)N(Cc2ccc(OC)cc2)C(C(=O)OC)C1 (stereo not given),–,·,·,·,–,·
O=C(NCc1cccc(F)c1)c1cccc2c1C(=O)c1ccc(N3CCCC3)cc1S2(=O)=O,·,–,–,·,·,–
COc1ccc(Nc2cc(C)nc3ccc(OC)cc23)cc1,–,–,29,–,–,–
O=S(=O)(c1ccccc1)c1cnc2ccccc2c1,–,–,26.5,–,–,–
COC(=O)c1c(NC(=O)CN2C(=O)NC3(CCC(C(C)(C)C)CC3)C2=O)sc2c1CCCCC2 (stereo not given),–,–,–,–,–,–
Cc1cc(C(=O)N/N=C/c2cc(Br)cc(Br)c2OC(=O)c2cccc(F)c2)n[nH]1,–,–,20,–,–,–
SMILES,ADAM17 inh,FAS TE block,NRP1-CendR mod,CaV13 FRET inh,ADAM10 inh,Arr AP2 block
Cc1ccc(C(=O)NCCN2C(=O)C3C4C=CC(C4)C3C2=O)cc1 (stereo not given),–,·,·,·,–,·
Cc1ccc(NC(=S)c2nc3ccccc3[nH]2)cc1,–,–,–,–,–,–
COc1ccc([C@H]2OC(=O)C[C@@H]2C(=O)N2CCN(c3ccccc3Cl)CC2)cc1OC,–,·,·,·,–,·
C[C@H](NC(=O)CCC1CCC(=O)N1)c1ccccc1 (stereo not given in full),–,–,19,–,–,–
COc1ccc2cc(/C=N/O)c(Cl)nc2c1,–,–,–,–,–,–
COc1ccccc1CNC(=O)c1ccc2nc(C)c(N(C)Cc3ccc(NC(C)=O)cc3)n2c1,–,–,–,–,–,·
Cc1cccc(CN2CCN([C@H]3CS(=O)(=O)N[C@@H]3COCc3ccccc3)CC2)c1,–,–,25.5,–,–,·
Cc1ccc(Cl)c(NC(=O)CSc2cccc[n+]2[O-])c1Cl,–,–,27.8,–,–,–
CC(C)(C)[C@H]1COC(=O)[C@H](NC(=O)OCC2c3ccccc3-c3ccccc32)C/C=C\C[C@@H](CC(=O)N[C@@H](CO)Cc2ccccc2)C(=O)N1,–,–,19,–,–,–
CC(=O)N1CCN(S(=O)(=O)c2cccc(C(=O)NNC(=O)Cn3ccc(C(F)(F)F)n3)c2)CC1,–,–,28.2,–,–,–
O=C(COC(=O)C1CC(=O)N(Cc2ccccc2)C1)Nc1ccccc1F (stereo not given),–,–,26,–,–,–
Cc1cc(Cl)ccc1NC(=O)CN1C(=O)C(=O)N(C2CCCC2)C1=O,–,–,–,–,–,–
CCOc1cc(NC(=S)NCCCN2CCOCC2)c(OCC)cc1NC(=O)c1ccc(OC)cc1,–,–,–,–,–,–
Cc1ccc(-n2c(C)cc(C3=NNC(=NC4CC4)SC3)c2C)cc1C,9.5,–,–,–,–,·
CCOC(=O)c1c(NC(=O)CSc2ncccn2)sc2c1CCN(Cc1ccccc1)C2,–,–,–,36,–,–
CCN(CC)C(=O)CC[C@@H]1CC[C@]2(CCCN(Cc3cccnc3)C2)O1,–,·,·,·,–,·
O=C(CCNC(=O)C1CCN(S(=O)(=O)c2ccccc2)CC1)NCc1cccc(Cl)c1,–,–,–,–,–,–
CC1=C(C(=O)N(C)C)CC(CC(=O)NCCCN(C)C)C(=O)N1CCC1=CCCCC1 (stereo not given),–,–,–,–,–,·
CCCc1nc2ccccc2c(C(=O)OCC(=O)Nc2cccc(S(=O)(=O)N3CCOCC3)c2)c1CC,16.8,–,–,–,32.1,–
CCOC(=O)c1cc(CC)sc1NC(=O)Cc1ccsc1,–,–,22,·,–,–
Cc1cc(C(=O)O[C@H]2CCC[C@]3(C(=O)N(Cc4ccccc4)c4ccccc43)[C@H]2NC(=O)CCc2ccccc2)no1,–,·,·,·,–,·
CCOC(=O)CSc1c(-c2cccs2)[nH]c2ccccc12,–,–,25,–,–,–
O=C(Nc1ccccc1)c1ccc(N2CCN(c3ccccc3)CC2)c(S(=O)(=O)N2CCOCC2)c1,–,56,–,–,–,–
Cc1c(NC(=O)c2c(O)c3ccccc3n(C)c2=O)c(=O)n(-c2ccccc2)n1C,–,–,32,–,–,–
COc1ccccc1CNC(=O)c1cc(-c2ccccc2)nn1Cc1cc(C)no1,–,–,27,–,–,–
SMILES,ADAM17 inh,FAS TE block,NRP1-CendR mod,CaV13 FRET inh,ADAM10 inh,Arr AP2 block
CCN1CCN(C(=S)NC(=O)c2cccc(Br)c2)CC1,–,–,43,–,–,–
CCOc1ccc2nc(NCCNC(=S)NCCCN(C)C)c(C#N)cc2c1,–,–,–,+,–,–
Cc1ccc(N2C(=O)C(Cl)=C(NCc3ccccc3)C2=O)c(C)c1,–,–,21,–,–,–
COc1ccc(NS(=O)(=O)c2cc(NC(=O)C3=NN(c4ccccc4)C(=O)CC3)ccc2OC)cc1,–,–,27,–,–,–
CCOC(=O)C(C(=O)OCC)c1cc(Br)c2noc3c2c1C(=O)c1ccccc1-3,–,–,–,·,–,94.1
COc1ccccc1Cc1c(C2CCCCC2)nc2c3ccccc3ccn12,–,–,–,–,–,·
